pIC50: −log10 of the molar value.
Key:
[1] = target: T1, Histone-arginine methyltransferase CARM1 (Mus musculus, UniProt Q9WVG6); experiment: Inhibition of N-terminal His-tagged mouse recombinant CARM1 expressed in Sf9 cells by microbeta counting
T1 sequence (Q9WVG6 whole entry): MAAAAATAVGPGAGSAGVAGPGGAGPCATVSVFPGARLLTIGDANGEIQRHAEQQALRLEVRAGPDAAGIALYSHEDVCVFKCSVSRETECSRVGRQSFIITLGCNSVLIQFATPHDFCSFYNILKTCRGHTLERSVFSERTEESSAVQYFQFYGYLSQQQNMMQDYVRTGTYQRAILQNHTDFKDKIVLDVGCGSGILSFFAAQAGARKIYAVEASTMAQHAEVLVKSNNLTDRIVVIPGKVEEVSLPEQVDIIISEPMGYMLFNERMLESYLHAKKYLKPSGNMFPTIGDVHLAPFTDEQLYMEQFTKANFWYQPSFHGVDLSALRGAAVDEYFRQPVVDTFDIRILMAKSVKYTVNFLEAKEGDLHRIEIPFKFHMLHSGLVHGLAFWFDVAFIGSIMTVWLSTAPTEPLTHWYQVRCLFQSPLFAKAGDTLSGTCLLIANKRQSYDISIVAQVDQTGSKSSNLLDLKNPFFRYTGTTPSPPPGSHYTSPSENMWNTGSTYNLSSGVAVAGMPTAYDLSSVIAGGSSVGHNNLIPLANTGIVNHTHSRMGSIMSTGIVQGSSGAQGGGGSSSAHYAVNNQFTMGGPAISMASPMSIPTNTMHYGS
How it was run: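 Recombinant CARM1 with histone H3 substrate, in Tris-HCl pH 9. Enzyme pre-incubated with compound for 10 min at RT. [3H]SAM (20% labelled, 0.033 mCi/ml) and H3 were added, then 15 min at 30 °C. Quenched with SAH and spotted on P30 filtermat. Washed twice with 10% TCA and once with 95% ethanol, then wax scintillant counting. Values are means of at least two experiments.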

Rattus norvegicus [2] = experiment: (§1) Clearance in iv dosed rat; assay type: ADME, organism-based; settings: in vivo
Rattus norvegicus [3] = experiment: (§2) Volume of distribution at steady state in iv dosed rat; assay type: ADME, organism-based; settings: in vivo
Rattus norvegicus [4] = experiment: (§3) Half life in iv dosed rat; assay type: ADME, organism-based; settings: in vivo
[5] = as §1; assay type: ADME, organism-based; settings: in vivo
[6] = as §2; assay type: ADME, organism-based; settings: in vivo, read-out: Vdss
[7] = as §3; assay type: ADME, organism-based; settings: in vivo
[8] = Bioavailability in rat; assay type: ADME, organism-based; settings: in vivo
[9] = target: Protein arginine N-methyltransferase 1 (Homo sapiens, UniProt Q99873); experiment: Inhibition of N-terminal GST-tagged human recombinant PRMT1 expressed in Escherichia coli by microbeta counting
Chain of Protein arginine N-methyltransferase 1 (Q99873 whole entry): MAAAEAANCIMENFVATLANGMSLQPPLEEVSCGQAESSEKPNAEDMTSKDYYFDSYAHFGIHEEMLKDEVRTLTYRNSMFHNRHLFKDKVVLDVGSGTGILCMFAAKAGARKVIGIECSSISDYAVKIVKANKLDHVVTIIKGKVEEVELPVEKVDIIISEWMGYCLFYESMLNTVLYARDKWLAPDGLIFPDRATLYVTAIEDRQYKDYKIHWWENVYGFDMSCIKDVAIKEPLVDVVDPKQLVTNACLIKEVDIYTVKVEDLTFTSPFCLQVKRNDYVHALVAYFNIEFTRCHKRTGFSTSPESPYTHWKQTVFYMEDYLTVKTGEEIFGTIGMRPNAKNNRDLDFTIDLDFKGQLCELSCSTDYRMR
How it was run: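 GST-tagged human PRMT1 made in E. coli, with recombinant histone H4 as substrate, in Tris-HCl pH 9. Enzyme pre-incubated with compound for 10 min at RT. [3H]SAM (20% labelled, 0.033 mCi/ml) and H4 were added, then 15 min at 30 °C. Stopped with SAH and spotted onto P30 filtermat. Washed with 10% TCA and 95% ethanol, then scintillation-counted.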

[10] = target: T2, Histone-lysine N-methyltransferase SETD7 (Homo sapiens, UniProt Q8WTS6); experiment: Inhibition of N-terminal His-tagged human recombinant SET7/9 expressed in Escherichia coli by microbeta counting
T2 sequence (Q8WTS6 whole entry): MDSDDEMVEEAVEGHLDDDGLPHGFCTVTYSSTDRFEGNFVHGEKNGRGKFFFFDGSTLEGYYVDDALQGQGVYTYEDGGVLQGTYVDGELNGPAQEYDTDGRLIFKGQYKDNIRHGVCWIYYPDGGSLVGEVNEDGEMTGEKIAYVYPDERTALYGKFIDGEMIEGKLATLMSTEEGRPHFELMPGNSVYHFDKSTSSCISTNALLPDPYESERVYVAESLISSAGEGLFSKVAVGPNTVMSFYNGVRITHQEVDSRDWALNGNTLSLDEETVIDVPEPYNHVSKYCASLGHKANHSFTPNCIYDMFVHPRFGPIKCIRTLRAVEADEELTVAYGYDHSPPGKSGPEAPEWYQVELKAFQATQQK
How it was run: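 His-tagged human SET9 made in E. coli, with histone H3 substrate, in Tris-HCl pH 9. Compound and enzyme pre-incubated for 10 min at RT. [3H]SAM (20% labelled, 0.011 mCi/ml) and H3 were added, then 45 min at 37 °C. Reaction stopped and transferred to a flashplate. Washed twice with 10% TCA, dried and counted.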

CNCCNCc1cc(-n2nc(C(F)(F)F)cc2C(=O)NCc2ccccc2OC)ccc1C
pIC50 [1]: 5.10

CCNCCNCc1cccc(-n2nc(C(F)(F)F)cc2C(=O)NCc2ccccc2OC)c1
pIC50 [1]: 5.11

COc1ccccc1CNC(=O)c1cc(C(F)(F)F)nn1-c1cccc(CNC(=O)[C@H](C)N)c1
CL (Rattus norvegicus [2]): 1430 mL/min/kg | Vdss (Rattus norvegicus [3]): 33.6 L/kg | t1/2 (Rattus norvegicus [4]): 4.2 min

CCOc1ccccc1CNC(=O)c1cc(C(F)(F)F)nn1-c1cccc(CNCCNC)c1
pIC50 [1]: 6.05 | clearance [5]: 20 mL/min/kg | Vd [6]: 0.1 L/kg | half-life [7]: 0.5 h | bioavailability [8]: 2%

CNCCNCc1cccc(-n2nc(C(F)(F)F)cc2C(=O)NCc2cc(F)ccc2OC)c1
pIC50 [1]: 6.15

CNCCNCc1cccc(-n2nc(C(F)(F)F)cc2C(=O)NCc2ccccc2)c1
pIC50 [1]: < 5.00

COc1ccccc1CNC(=O)c1cc(C(F)(F)F)nn1-c1cccc(CNCCN(C)C)c1
pIC50 [1]: 5.10

CNCCNCc1cccc(-n2nc(C(F)(F)F)cc2C(=O)NCc2cccc3c2OCCO3)c1
pIC50 [1]: 6.15

CNCCNCc1ccc2c(c1)n1nc(C(F)(F)F)cc1c(=O)n2Cc1ccccc1OC
pIC50 [1]: < 5.00

COc1ccccc1CNC(=O)c1cc(C(F)(F)F)nn1-c1cccc(CNC(=O)[C@H](C)O)c1
pIC50 [1]: < 4.70

CNCCNCc1cccc(-n2nc(C(F)(F)F)cc2C(=O)NCc2cccc3ccccc23)c1
pIC50 [1]: 6.49 | clearance [5]: 38.3 mL/min/kg | Vd [6]: 0.2 L/kg | half-life [7]: 1.4 h | bioavailability [8]: 3%

COc1ccccc1CNC(=O)c1cc(C(F)(F)F)nn1-c1cccc(-c2noc([C@H](C)N)n2)c1
pIC50 [1]: < 4.70

CNCCNCc1cccc(-n2nc(C(F)(F)F)cc2C(=O)NCc2ccccc2C)c1
pIC50 [1]: 4.88

CNCCNCc1cccc(-n2nc(C(F)(F)F)cc2C(=O)NCC2CCCCC2)c1
pIC50 [1]: 5.44

CCc1ccccc1CNC(=O)c1cc(C(F)(F)F)nn1-c1cccc(CNCCNC)c1
pIC50 [1]: 5.79

CNCCNCc1cccc(-n2nc(C(F)(F)F)cc2C(=O)NCc2nc3ccccc3[nH]2)c1
pIC50 [1]: 5.37

CNCCNCc1cccc(-n2nc(C(F)(F)F)cc2C(=O)NCCc2c[nH]c3ccccc23)c1
pIC50 [1]: 5.74

COc1ccccc1CNC(=O)c1cc(C(F)(F)F)nn1-c1cccc(CNC(=S)[C@H](C)N)c1
pIC50 [1]: 5.35

COc1ccccc1CNC(=O)c1cc(C(F)(F)F)nn1-c1cccc(CCNC(=O)[C@H](C)N)c1
pIC50 [1]: < 4.70

CNCCNCc1cc(-n2nc(C(F)(F)F)cc2C(=O)NCc2ccccc2OC)ccc1F
pIC50 [1]: 5.25

CNCCNCc1cccc(-n2nc(C(F)(F)F)cc2C(=O)NCc2nc3ccccc3n2C)c1
pIC50 [1]: 5.33

CNCCNCc1cccc(-n2nc(C(F)(F)F)cc2C(=O)NCc2ccccc2OC(F)(F)F)c1
pIC50 [1]: 5.19

CNCCNC(C)c1cccc(-n2nc(C(F)(F)F)cc2C(=O)NCc2ccccc2OC)c1 (stereo unspecified)
pIC50 [1]: 4.68

COc1ccccc1CNC(=O)c1cc(C(F)(F)F)nn1-c1cccc(CNCCN)c1
pIC50 [1]: 6.00

COc1ccccc1CNC(=O)c1cc(C(F)(F)F)nn1-c1cccc(-c2n[nH]c([C@H](C)N)n2)c1
pIC50 [1]: < 4.70

CNCCNCc1cc(-n2nc(C(F)(F)F)cc2C(=O)NCc2ccccc2OC)cc(C(F)(F)F)c1
pIC50 [1]: < 4.70

CNCCNCc1cccc(-n2nc(C(F)(F)F)cc2C(=O)NCc2ccccc2N)c1
pIC50 [1]: < 5.00

COc1ccccc1CNC(=O)c1cc(C(F)(F)F)nn1-c1cccc(CNC2CCNC2)c1 (stereo unspecified)
pIC50 [1]: < 4.70

CNCCNCc1cccc(-n2nc(C(F)(F)F)cc2C(=O)NCc2c(OC)ccc3ccccc23)c1
pIC50 [1]: 5.47

CNCCNCc1cccc(-n2nc(C(F)(F)F)cc2-c2nnc(-c3ccccc3OC)o2)c1
clearance [5]: 36.7 mL/min/kg | Vd [6]: 0.6 L/kg | half-life [7]: 1.8 h | bioavailability [8]: 3%

CNCCNCc1cccc(-n2nc(C(F)(F)F)cc2C(=O)NCc2ccccc2OC)c1
pIC50 [1]: 6.70 | clearance [5]: 20 mL/min/kg | Vd [6]: 1.4 L/kg | half-life [7]: 2.1 h | bioavailability [8]: 4% | pIC50 [9]: < 4.00 | pIC50 [10]: < 4.00

CNCCNC(=O)c1cccc(-n2nc(C(F)(F)F)cc2C(=O)NCc2ccccc2OC)c1
pIC50 [1]: < 4.70
